Laboratory results as given in ChEMBL document CHEMBL4145587, “Peniisocoumarins A-J: Isocoumarins from Penicillium commune QQF-3, an Endophytic Fungus of the Mangrove Plant Kandelia candel” (J Nat Prod, 2018).
Active and inactive are the calls of the source. No cut-off for these calls is given here.

What was measured:
Saccharomyces cerevisiae = assay: Inhibition of Saccharomyces cerevisiae alpha-glucosidase at 200 uM using p-nitrophenyl-glycoside as substrate incubated for 20 mins followed by substrate addition measured immediately relative to control
Outline: (§1)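 Yeast α-glucosidase from S. cerevisiae, from an enzyme stock of 2.0 units/mL, in 0.01 M potassium phosphate buffer at pH 7.0. Sample in DMSO was preincubated with enzyme for 20 min at 37 °C. p-Nitrophenyl glycoside (3 mg/mL stock) was then added and A410 read immediately at 37 °C. Inhibition % = (B−S)/B×100, with B as the DMSO blank. Screened at 200 μM; compounds above 45% inhibition went on to IC50. Triplicates.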

[1] = target: T1, Phosphotyrosine protein phosphatase (Mycobacterium tuberculosis) (UniProt A0A045ISB3); assay: Inhibition of Mycobacterium tuberculosis H37Ra PTPB expressed in Escherichia coli BL21 (DE3) at 50 uM using p-nitrophenyl phosphate as substrate preincubated for 10 mins followed by substrate addition measured for 5 mins by spectrophotometric analysis
T1 sequence (whole entry): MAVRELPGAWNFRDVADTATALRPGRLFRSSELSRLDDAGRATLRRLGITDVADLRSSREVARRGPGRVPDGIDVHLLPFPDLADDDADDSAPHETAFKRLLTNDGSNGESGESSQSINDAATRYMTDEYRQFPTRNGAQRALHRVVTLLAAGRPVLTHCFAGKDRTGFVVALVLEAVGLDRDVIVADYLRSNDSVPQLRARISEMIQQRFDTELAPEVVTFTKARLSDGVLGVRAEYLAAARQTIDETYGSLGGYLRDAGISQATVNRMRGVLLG
Outline: (§2)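 Triplicate wells; reaction buffer 50 mM Tris/100 mM NaCl, pH 7.0; p-nitrophenyl phosphate as substrate; oleanolic acid as positive control. Full details on enzyme overexpression, purification and assay are given in an earlier report.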

A549 = assay: Cytotoxicity against human A549 cells by MTT assay; assay type: functional, cell-based
Outline: (§3)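 MTT read-out in human cell lines A549, HepG2, HeLa, MCF-7 and HEK293T. Compounds were tested at 100 μM. Other details follow a prior report.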

HepG2 = assay: Cytotoxicity against human HepG2 cells by MTT assay; assay type: functional, cell-based; outline: as §3
HeLa = assay: Cytotoxicity against human HeLa cells by MTT assay; assay type: functional, cell-based; outline: as §3
MCF7 = assay: Cytotoxicity against human MCF7 cells by MTT assay; assay type: functional, cell-based; outline: as §3
HEK-293T = assay: Cytotoxicity against human HEK293T cells by MTT assay; assay type: functional, cell-based; outline: as §3
[2] = Inhibition of Saccharomyces cerevisiae alpha-glucosidase using p-nitrophenyl-glycoside as substrate incubated for 20 mins followed by substrate addition measured immediately; outline: as §1
[3] = target: T2, Phosphotyrosine protein phosphatase (Mycobacterium tuberculosis, UniProt A0A045ISB3); assay: Inhibition of Mycobacterium tuberculosis H37Ra PTPB expressed in Escherichia coli BL21 (DE3) using p-nitrophenyl phosphate as substrate preincubated for 10 mins followed by substrate addition measured for 5 mins by spectrophotometric analysis; outline: as §2
T2 sequence (A0A045ISB3 whole entry): T1 sequence (whole entry)

| Structure (SMILES) | inhibition (Saccharomyces cerevisiae) [%] | inhibition [1] | Activity (A549) | Activity (HepG2) | Activity (HeLa) | Activity (MCF7) | Activity (HEK-293T) | IC50 [2] [µM] | IC50 [3] [µM] |
| --- | --- | --- | --- | --- | --- | --- | --- | --- | --- |
| COc1cc(O)c2c(=O)oc(C[C@@H](O)CC(C)=O)cc2c1 | 38 | inactive | inactive | inactive | inactive | inactive | inactive |  |  |
| COc1cc(O)c2c(=O)oc(C[C@@H](Cl)CO)cc2c1 | 58 | inactive | inactive | inactive | inactive | inactive | inactive | 158 |  |
| COc1cc(O)c2c(=O)oc(C[C@@H](O)CO)cc2c1 | 43 | inactive | inactive | inactive | inactive | inactive | inactive |  |  |
| C[C@H]1O[C@H](O[C@H]2[C@H](O)[C@@H](O)[C@@H](O[C@H]3[C@H](O)[C@@H](O)C(O)O[C@@H]3CO)O[C@@H]2CO)[C@H](O)[C@@H](O)[C@@H]1N[C@H]1C=C(CO)[C@@H](O)[C@H](O)[C@H]1O (stereo partly specified) [ACARBOSE] | 19 |  |  |  |  |  |  | 478 |  |
| COC(=O)[C@@H]1[C@H](C(=O)OC)[C@@H](c2cc3cc(OC)cc(O)c3c(=O)o2)[C@H]1c1cc2cc(OC)cc(O)c2c(=O)o1 | 18 | inactive | inactive | inactive | inactive | inactive | inactive |  |  |
| COc1cc(O)c2c(=O)oc(C[C@@H](O)CO)cc2c1O | 83 | inactive | inactive | inactive | inactive | inactive | inactive | 78.1 |  |
| COc1cc(O)c2c(=O)oc(C[C@@H](O)CCl)cc2c1 | 41 | inactive | inactive | inactive | inactive | inactive | inactive |  |  |
| C[C@H](O)Cc1cc2c(O)c(O)cc(O)c2c(=O)o1 | 91 |  | inactive | inactive | inactive | inactive | inactive | 40.5 | 20.7 |
| COc1cc(O)c2c(=O)oc(C[C@H](C)O)cc2c1 | 33 | inactive | inactive | inactive | inactive | inactive | inactive |  |  |
| COC(=O)[C@@H]1[C@H](C(=O)OC)[C@H](c2cc3cc(OC)cc(O)c3c(=O)o2)[C@@H]1c1cc2cc(OC)cc(O)c2c(=O)o1 | 23 | inactive | inactive | inactive | inactive | inactive | inactive |  |  |
| COc1cc(O)c2c(=O)oc(C[C@@H](O)C(Cl)Cl)cc2c1O | 91 | inactive | inactive | inactive | inactive | inactive | inactive | 45.1 |  |
| COc1cc(O)c2c(=O)oc(C[C@@H](O)C(Cl)Cl)cc2c1 | 69 | inactive | inactive | inactive | inactive | inactive | inactive | 102 |  |
| COc1cc(O)c2c(=O)oc(C[C@@H]3O[C@@H]3C(C)=O)cc2c1 | 95 | inactive | inactive | inactive | inactive | inactive | inactive | 38.1 |  |
| CC1(C)CC[C@]2(C(=O)O)CC[C@]3(C)C(=CC[C@@H]4[C@@]5(C)CC[C@H](O)C(C)(C)[C@@H]5CC[C@]43C)[C@@H]2C1 [OLEANOLIC_ACID] |  |  |  |  |  |  |  |  | 22.1 |
| COc1cc(O)c2c(=O)oc(C[C@@H](Cl)CO)cc2c1O | 66 | inactive | inactive | inactive | inactive | inactive | inactive | 110 |  |
